Legend:
Format in all cases: functional
CAKI-1 = test: Cytotoxicity against human Caki1 cells after 48 hrs by SRB assay; details: CAKI-1, 48 h
How it was run: (§1)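 NCI-60 human tumour cell panel screen, second stage, run by the NCI Developmental Therapeutics Program. Compounds were tested at five concentrations (0.01, 0.1, 1, 10 and 100 μM). Percentage growth was plotted against log10 concentration for each cell line. GI50, TGI and LC50 were taken from these dose-response curves.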

MOLT-4 = test: Cytotoxicity against human MOLT4 cells after 48 hrs by SRB assay; details: MOLT-4, 48 h
How it was run: (§2)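 Second-stage NCI-60 panel run by the NCI Developmental Therapeutics Program, covering nine tumour subpanels. Five concentrations were tested: 0.01, 0.1, 1, 10 and 100 μM. Percentage growth at each level was plotted against log10 drug concentration. GI50, TGI and LC50 were read from these dose-response curves. Subpanel MID values were divided into the full-panel MID to give selectivity ratios.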

SN12C = test: Cytotoxicity against human SN12C cells after 48 hrs by SRB assay; how it was run: as §2
SR = test: Cytotoxicity against human SR cells after 48 hrs by SRB assay
How it was run: (§3)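 NCI-60 five-dose study run by NCI DTP at 0.01, 0.1, 1, 10 and 100 µM. Percentage growth at each level was plotted against log10 concentration for each line, and GI50, TGI and LC50 were read from the dose-response curves.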

SW-620 = test: Cytotoxicity against human SW620 cells after 48 hrs by SRB assay; details: SW-620, 48 h; how it was run: as §3
SK-MEL-5 = test: Cytotoxicity against human SK-MEL-5 cells after 48 hrs by SRB assay; details: SK-MEL-5, 48 h; how it was run: as §2
[1] = Cytotoxicity against human Hs578T cells after 48 hrs by SRB assay; details: Hs-578T; how it was run: as §1
MDA-MB-231 = test: Cytotoxicity against human MDA-MB-231 cells after 48 hrs by SRB assay; details: MDA-MB-231, 48 h; how it was run: as §2
RXF 393 = test: Cytotoxicity against human RXF393 cells after 48 hrs by SRB assay; details: RXF 393, 48 h; how it was run: as §2
MDA-MB-435 = test: Cytotoxicity against human MDA-MB-435 cells after 48 hrs by SRB assay; details: MDA-MB-435, 48 h; how it was run: as §2
TK-10 = test: Cytotoxicity against human TK10 cells after 48 hrs by SRB assay; details: TK-10, 48 h; how it was run: as §3
SNB-19 = test: Cytotoxicity against human SNB19 cells after 48 hrs by SRB assay; details: SNB-19, 48 h; how it was run: as §2
[2] = Cytotoxicity against human non-small cell lung cancer cells assessed as growth inhibition after 48 hrs by SRB assay; details: Cancer cell lines
How it was run: (§4)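 Values come from the NCI-60 five-dose panel (0.01–100 µM). The subpanel MID is the mean GI50 over the lines of that tumour subpanel. The selectivity ratio is the full-panel MID divided by the subpanel MID; 3–6 is rated moderate and >6 high.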

ACHN = test: Cytotoxicity against human ACHN cells after 48 hrs by SRB assay; how it was run: as §1
DU-145 = test: Cytotoxicity against human DU145 cells after 48 hrs by SRB assay; details: DU-145, 48 h; how it was run: as §1
NCI-H23 = test: Cytotoxicity against human NCI-H23 cells after 48 hrs by SRB assay; details: NCI-H23, 48 h; how it was run: as §2
UACC-257 = test: Cytotoxicity against human UACC257 cells after 48 hrs by SRB assay; details: UACC-257, 48 h; how it was run: as §3
UO-31 = test: Cytotoxicity against human UO31 cells after 48 hrs by SRB assay; details: UO-31, 48 h; how it was run: as §3
LOX IMVI = test: Cytotoxicity against human LOXIMVI cells after 48 hrs by SRB assay; how it was run: as §1
HT-29 = test: Cytotoxicity against human HT-29 cells after 48 hrs by SRB assay; details: HT-29, 48 h; how it was run: as §1
[3] = Cytotoxicity against human breast cancer cells assessed as growth inhibition after 48 hrs by SRB assay; details: Cancer cell lines; how it was run: as §4
Malme-3M = test: Cytotoxicity against human MALME-3M cells after 48 hrs by SRB assay; how it was run: as §1
MDA-MB-468 = test: Cytotoxicity against human MDA-MB-468 cells after 48 hrs by SRB assay; details: MDA-MB-468, 48 h; how it was run: as §2
U-251 = test: Cytotoxicity against human U251 cells after 48 hrs by SRB assay; details: U-251, 48 h; how it was run: as §3
[4] = Cytotoxicity against human prostate cancer cells assessed as growth inhibition after 48 hrs by SRB assay; details: Cancer cell lines; how it was run: as §4
[5] = Cytotoxicity against human renal cancer cells assessed as growth inhibition after 48 hrs by SRB assay; details: Cancer cell lines; how it was run: as §4
IGROV-1 = test: Cytotoxicity against human IGROV1 cells after 48 hrs by SRB assay; details: IGROV-1, 48 h; how it was run: as §1
T47D = test: Cytotoxicity against human T47D cells after 48 hrs by SRB assay; how it was run: as §3
KM12 = test: Cytotoxicity against human KM12 cells after 48 hrs by SRB assay; details: KM12, 48 h; how it was run: as §1
HCC 2998 = test: Cytotoxicity against human HCC2998 cells after 48 hrs by SRB assay; details: HCC 2998, 48 h; how it was run: as §1
NCI-H460 = test: Cytotoxicity against human NCI-H460 cells after 48 hrs by SRB assay; details: NCI-H460, 48 h; how it was run: as §2
[6] = read-out: LC50 (the source's name)

In the case of `CC(C)Sc1cc2c(c3nsnc13)C(=O)c1ccccc1C2=O`, the GI50 (CAKI-1) is reported as 0.59 µM, the LC50 (concentration causing 50% net cell kill) (CAKI-1) is reported as 9.08 µM and the TGI (CAKI-1) is reported as 2.59 µM. The GI50 (MOLT-4) was 0.18 µM, the LC50 (MOLT-4) was over 100 µM and the TGI (MOLT-4) was 0.49 µM. For the same molecule, the GI50 (SN12C) was 0.66 µM, the TGI (SN12C) was 2.41 µM and the CC50 (SN12C; [6]) was 7.09 µM. It also gave a GI50 (SR) of 0.31 µM, an LC50 (SR) of 7.46 µM and a TGI (SR) of 1.19 µM. For the same molecule, the GI50 (SW-620) was 0.43 µM, the LC50 (50% lethal concentration) (SW-620) was 11.7 µM and the TGI (SW-620) was 2.21 µM. It also gave a GI50 (SK-MEL-5) of 1.29 µM, an LC50 (SK-MEL-5) of 5.23 µM and a TGI (SK-MEL-5) of 2.6 µM. It also gave a GI50 [1] of 1.62 µM, an LC50 [1] of over 100 µM and a TGI [1] of 6.27 µM. The GI50 (MDA-MB-231) was 0.29 µM, the LC50 (concentration killing 50% of cells) (MDA-MB-231) was 4.9 µM and the TGI (MDA-MB-231) was 1.41 µM. The GI50 (RXF 393) was 1.77 µM, the LC50 (concentration killing 50% of cells) (RXF 393) was 16.9 µM and the TGI (RXF 393) was 4.83 µM. It also gave a GI50 (MDA-MB-435) of 0.2 µM, an LC50 (MDA-MB-435) of 0.74 µM and a TGI (MDA-MB-435) of 0.39 µM. For the same molecule, the GI50 (TK-10) was 5.68 µM, the LC50 (concentration killing 50% of cells) (TK-10) was 87.6 µM and the TGI (TK-10) was 18 µM. For the same molecule, the GI50 (SNB-19) was 3.32 µM, the LC50 (SNB-19) was 36.3 µM and the TGI (SNB-19) was 13.1 µM. It also gave a GI50 [2] of 1.81 µM, a GI50 (ACHN) of 1.25 µM and an LC50 (ACHN) of 8.5 µM. It also gave a TGI (ACHN) of 3.26 µM, a GI50 (DU-145) of 1.45 µM and an LC50 (DU-145) of 26.4 µM. The TGI (DU-145) was 6.64 µM, the GI50 (NCI-H23) was 0.56 µM and the LC50 (NCI-H23) was 8.48 µM. For the same molecule, the TGI (NCI-H23) was 2.58 µM, the GI50 (UACC-257) was 0.57 µM and the LC50 (UACC-257) was 4.47 µM. It also gave a TGI (UACC-257) of 1.88 µM, a GI50 (UO-31) of 1.16 µM and an LC50 (UO-31) of 11.9 µM. It also gave a TGI (UO-31) of 3.56 µM, a GI50 (LOX IMVI) of 0.34 µM and a TGI (LOX IMVI) of 1.31 µM. The CC50 (LOX IMVI; [6]) was 4.73 µM, the GI50 (HT-29) was 12.2 µM and the LC50 (HT-29) was 92.7 µM. For the same molecule, the TGI (HT-29) was 33.6 µM, the GI50 [3] was 1.09 µM and the GI50 (Malme-3M) was 1.12 µM. The LC50 (Malme-3M) was 5.03 µM, the TGI (Malme-3M) was 2.38 µM and the GI50 (MDA-MB-468) was 0.37 µM. The LC50 (MDA-MB-468) was 4.39 µM, the TGI (MDA-MB-468) was 1.42 µM and the GI50 (U-251) was 1.48 µM. The LC50 (U-251) was 6.75 µM, the TGI (U-251) was 3.16 µM and the GI50 [4] was 0.85 µM. The GI50 [5] was 1.58 µM, the GI50 (IGROV-1) was 0.96 µM and the LC50 (IGROV-1) was 9.18 µM. For the same molecule, the TGI (IGROV-1) was 3.01 µM, the GI50 (T47D) was 0.38 µM and the LC50 (concentration killing 50% of cells) (T47D) was 9.11 µM. The TGI (T47D) was 2.15 µM, the GI50 (KM12) was 3.19 µM and the LC50 (concentration killing 50% of cells) (KM12) was 41.1 µM. It also gave a TGI (KM12) of 11.3 µM, a GI50 (HCC 2998) of 3.46 µM and an LC50 (HCC 2998) of 34.9 µM. The TGI (HCC 2998) was 11.1 µM, the GI50 (NCI-H460) was 2.02 µM and the LC50 (concentration killing 50% of cells) (NCI-H460) was 40.5 µM. The TGI (NCI-H460) was 8.33 µM.
